Laboratory results reported in ChEMBL document CHEMBL4002579, “Isolation and Structure Elucidation by LC-DAD-MS and LC-DAD-SPE-NMR of Cyclopeptide Alkaloids from the Roots of Ziziphus oxyphylla and Evaluation of Their Antiplasmodial Activity” (J Nat Prod, 2016).

Assays:
Plasmodium falciparum [1] = test: Antiplasmodial activity against chloroquine-resistant Plasmodium falciparum K1 infected in human O+erythrocytes after 72 hrs by lactate dehydrogenase assay; format: functional, cell-based; settings: K1, 72 h
MRC5 = test: Cytotoxicity against human MRC5 cells assessed as decrease in cell proliferation/viability after 7 days by MTT assay; format: cell-based; settings: MRC5, 168 h
In short: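 Human fetal lung fibroblast MRC-5 cells; tested up to a highest concentration of 64.0 μM. Result is the mean and standard deviation of three experiments.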

Plasmodium falciparum [2] = test: Antiplasmodial activity against multidrug-resistant Plasmodium falciparum K1 assessed as reduction in parasite growth by [3H]-hypoxanthine incorporation assay; format: functional

Row | SMILES | IC50 (Plasmodium falciparum [1]) [µM] | IC50 (MRC5) [µM] | IC50 (Plasmodium falciparum [2]) [µM]
1 | CCC(C)[C@@H]1NC(=O)[C@@H]2[C@H](CCN2C(=O)[C@H](Cc2c[nH]c3ccccc23)N(C)C)Oc2ccc(OC)c(c2)/C=C\NC1=O (stereo partly specified) | 3.2 | 30.6 | 
2 | O=C1N/C=C\c2ccc(cc2)O[C@@H](c2ccccc2)[C@H](NC(=O)[C@@H]2CCCN2C(=O)/C=C/c2ccccc2)C(=O)N[C@H]1C(O)c1ccccc1 (stereo partly specified) | 7.4 | 31.2 | 
3 | CCC(C)[C@@H]1NC(=O)[C@@H]2[C@H](CCN2C(=O)[C@H](Cc2c[nH]c3ccccc23)N(C)C)Oc2ccc(cc2)/C=C\NC1=O (stereo partly specified) | 13.6 | > 64 | 7.3
4 | CCC(C)[C@@H]1NC(=O)[C@@H]2[C@H](CCN2C(=O)[C@H](Cc2c[nH]c3ccccc23)N(C)C)Oc2ccc(O)c(c2)/C=C\NC1=O (stereo partly specified) | 7.1 | > 64 | 
5 | CCC(C)[C@@H]1NC(=O)[C@@H]2[C@H](CCN2C(=O)[C@H](C(C)CC)N(C)C)Oc2ccc(cc2)/C=C\NC1=O (stereo partly specified) | > 32 | > 64 | 
